TRPC4 agonist: activators of mouse TRPC4 channel, primary screen, Fluo4 calcium, HEK293 TRPC4beta/mu-opioid cells; hit rate 0.49% among 310,000; B-score at 10 µM; Fluo4 calcium fluorescence; active compounds read high;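 active = B-score above 5 SD of library B-scores, and initial fluorescence ratio not above library mean plus 5 SD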;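 note: positive B-score marks a calcium rise read as TRPC4 activation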
Target sequence (Q9QUQ5 whole entry, looked up): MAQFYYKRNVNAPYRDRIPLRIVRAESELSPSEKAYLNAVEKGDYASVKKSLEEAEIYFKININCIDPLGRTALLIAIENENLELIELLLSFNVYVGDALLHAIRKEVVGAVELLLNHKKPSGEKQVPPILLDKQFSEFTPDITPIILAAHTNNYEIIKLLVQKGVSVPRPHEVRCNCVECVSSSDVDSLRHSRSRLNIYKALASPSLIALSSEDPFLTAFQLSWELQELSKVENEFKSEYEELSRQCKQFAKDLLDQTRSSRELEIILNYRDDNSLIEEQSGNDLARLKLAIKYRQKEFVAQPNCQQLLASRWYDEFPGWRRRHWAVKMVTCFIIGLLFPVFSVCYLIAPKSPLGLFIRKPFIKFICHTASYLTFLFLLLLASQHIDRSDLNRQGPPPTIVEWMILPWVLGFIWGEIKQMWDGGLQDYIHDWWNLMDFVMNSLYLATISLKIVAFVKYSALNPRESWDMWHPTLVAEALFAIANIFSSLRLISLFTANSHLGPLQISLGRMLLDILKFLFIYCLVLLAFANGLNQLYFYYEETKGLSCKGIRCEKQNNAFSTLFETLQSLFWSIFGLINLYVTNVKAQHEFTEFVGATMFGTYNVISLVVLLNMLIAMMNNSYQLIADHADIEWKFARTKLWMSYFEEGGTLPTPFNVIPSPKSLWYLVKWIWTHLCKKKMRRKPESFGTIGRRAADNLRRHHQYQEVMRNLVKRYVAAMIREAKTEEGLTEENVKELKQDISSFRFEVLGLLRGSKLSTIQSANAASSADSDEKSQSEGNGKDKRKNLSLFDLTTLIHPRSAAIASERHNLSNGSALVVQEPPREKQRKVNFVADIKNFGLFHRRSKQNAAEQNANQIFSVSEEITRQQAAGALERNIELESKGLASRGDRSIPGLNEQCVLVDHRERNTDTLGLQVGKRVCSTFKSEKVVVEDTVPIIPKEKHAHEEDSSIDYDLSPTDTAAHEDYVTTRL
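System: HEK293 cells stably co-expressing mouse TRPC4beta and mu-opioid receptor; Schedule: Fluo4 dye loading 45 min at room temperature, 110 s recording; Detection: Fluo4 fluorescence, kinetic; Evaluation: B-scored integrated calcium fluorescence ratio; Controls: buffer (low) and maximal DAMGO (high).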
TRPC4 potent: positive allosteric modulators of TRPC4, primary screen, cell-based, mouse TRPC4beta, HEK293 mu-opioid, Fluo-4 calcium; DAMGO EC20, Fluo-4 Ca2+ flux; active compounds read high; B-score at 10 µM; hit rate 0.42% among 310,000;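 active = B-score of calcium response area above 5 SD of library B-scores, with initial fluorescence ratio within 5 SD of library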;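 note: B-score of integrated fluorescence ratio over time as area under calcium response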
TRPC4 block: inhibitors of mouse TRPC4 channel, primary screen, Fluo4 calcium, HEK293 TRPC4beta/mu-opioid cells; DAMGO-evoked Fluo4 calcium flux; active compounds read low; Short transient receptor potential channel 4 (Mus musculus), Q9QUQ5; hit rate 0.39% among 300,000; B-score at 10 µM;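 active = B-score over 3 SD under the library average, no early fluorescence shift, positive overall ratio signal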
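Assay system – HEK293 line stably carrying TRPC4beta and mu-opioid receptor · Doses – single dose · Detection – Fluo4 calcium-dye fluorescence, kinetic read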
TRPC6 inh: mouse TRPC6 channel inhibitors, primary screen, cell-based, HEK293, membrane potential dye. Short transient receptor potential channel 6 (Mus musculus), Q61143. ACh-evoked depolarization; active compounds read low. B-score at 10 µM. hit rate 1.1% among 310,000;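 active = B-score under library mean minus 3 SD, initial fluorescence not abnormally high, positive integrated signal ratio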;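 note: B-score derived from integrated fluorescence ratio over the kinetic read; more negative B-score means stronger inhibition of depolarization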
TRPC6 act: mouse TRPC6 channel activators, primary screen, cell-based, HEK293, membrane potential dye | B-score at 10 µM | Short transient receptor potential channel 6 (Mus musculus), Q61143 | hit rate 0.13% among 310,000 | HEK293-TRPC6 membrane potential dye fluorescence; active compounds read high;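 active = B-score of the integrated fluorescence ratio above library mean plus 3 SD, and starting fluorescence ratio within library mean plus 5 SD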;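 note: higher score means more depolarization so channel activation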
TRPC4 spec 2: second check of whether TRPC6 inhibitors also affect mouse TRPC4; shares compounds with TRPC6 inh; HEK293 TRPC4/MOR, membrane potential dye fluorescence; channel activated by saturating DAMGO dose; inhibition, % at 10 µM; hit rate 42% among 920; AID 2776;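 active = compounds whose fluorescence signal differed from control wells by over 3 SD, either direction, in both duplicate plates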
TRPC4 spec: mouse TRPC4 modulation by TRPC6 hits, confirmation, selectivity assay for TRPC6 inhibitor project, cell-based, HEK293 TRPC4/mu-opioid, membrane potential dye | shares compounds with TRPC6 inh | membrane potential fluorescence | activity change, negative = inhibition, % at 10 µM | hit rate 61% among 920;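 active = rise or fall in signal beyond 3 SD of buffer-only wells in both replicate plates, either sign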;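 note: integrated kinetic ratio of fluorescence range over baseline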
HEK293 MPD ctr 2-1: nonspecific membrane potential effects, parental HEK293, confirmation, counter-screen for TRPC6 inhibitor project, cell-based, second counter screen; shares compounds with TRPC6 inh; parental HEK293 membrane potential dye fluorescence; maximal acetylcholine challenge after compound addition; signal change vs control, % at 10 µM; hit rate 31% among 920; AID 2779, 2010;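 active = membrane potential signal moving either way by over 3 SD of the maximum-effect control, in both duplicate plates, meaning non-specific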
HEK293 MPD ctr-1: membrane potential modulation in parental HEK293, confirmation, counter-screen for TRPC6 inhibitor project, cell-based. membrane potential signal change, % at 10 µM. hit rate 60% among 920. parental HEK293 membrane potential dye fluorescence. shares compounds with TRPC6 inh;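 active = membrane potential signal shifting up or down by more than 3 SD of buffer-only wells, on both duplicate plates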
HEK293 MPD ctr-2: parental HEK293 membrane potential modulation, confirmation, counter-screen for TRPC6 modulator project, cell-based | membrane potential dye fluorescence | hit rate 51% among 2,400 | membrane potential signal change, % at 10 µM | shares compounds with TRPC6 inh | AID 488924, 2010;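 active = membrane potential signal moves up or down beyond 5 SD from buffer-only wells, on both duplicate plates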
HEK293 MPD ctr 2-2: second check of TRPC6 modulator effects in parental HEK293 cells | shares compounds with TRPC6 inh | membrane potential dye fluorescence; after compound, maximal acetylcholine stimulation | inhibition, % at 10 µM | hit rate 14% among 2,400 | AID 488926;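 active = membrane potential signal drops by more than 5 SD from the mean control signal, in both duplicate plates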;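 note: plate controls were acetylcholine ECmax control wells for no effect and buffer only wells for full effect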
TRPC4/MOR mod: TRPC4 modulation by TRPC6 hit compounds, confirmation, selectivity assay for TRPC6 modulator project, cell-based, HEK293 TRPC4/mu-opioid, membrane potential dye, mouse; shares compounds with TRPC6 inh; membrane potential fluorescence; percent change from control (negative = decrease, positive = increase), % at 10 µM; hit rate 69% among 2,400; AID 488927, 2010;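 active = membrane potential signal moved up or down beyond 5 SD of buffer control wells, in both duplicate plates, actives on both sides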;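 note: plate controls were assay buffer wells for no effect and DAMGO maximal-effect wells for full effect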
TRPC4/MOR inh 2: mouse TRPC4 off-target activity of TRPC6 modulators, second screen. shares compounds with TRPC6 inh. HEK293 TRPC4/mu-opioid, membrane potential dye fluorescence; stimulated with maximal-effect DAMGO. inhibition, % at 10 µM. hit rate 55% among 2,400. AID 488928;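 active = drop in membrane potential signal beyond 5 SD of the control wells in both duplicate plates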;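 note: TRPC4 counter screen for TRPC6 hits run under conditions tuned for TRPC6 not TRPC4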
TRPC6 inh conf: mouse TRPC6 channel inhibitors, confirmation, HEK293 cells, membrane potential dye, duplicate. shares compounds with TRPC6 inh. ACh-evoked depolarization. inhibition, % at 10 µM. hit rate 43% among 3,300. AID 488960, 2010;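 active = fluorescence ratio falls more than 5 SD below the full-stimulation control mean, in both duplicate runs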;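 note: integrated fluorescence ratio of peak minus minimum over baseline after agonist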
TRPC6 act confirm: mouse TRPC6 channel activators, confirmation, HEK293 cells, membrane potential dye, duplicate; shares compounds with TRPC6 inh; HEK293-TRPC6 membrane potential dye fluorescence, FDSS; activation, % at 10 µM; hit rate 11% among 2,800; AID 488961, 2010;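 active = ratio signal rise beyond 5 SD above unstimulated control wells' mean, seen in both duplicate runs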;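 note: plate controls were buffer EC0 wells for no effect and acetylcholine ECmax response for full effect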
* hit, by the source's call; i = inactive; . = not tested or not shown. Hits are enriched below; roughly 2.3% of the tested compounds scored in any of these assays.

SMILES | TRPC4 agonist | TRPC4 potent | TRPC4 block | TRPC6 inh | TRPC6 act | HEK293 MPD ctr-2 | HEK293 MPD ctr 2-2 | TRPC4/MOR mod | TRPC4/MOR inh 2 | TRPC6 inh conf | others
O=[N+]([O-])c1ccc2c(c1)/C(=N\O)c1ccccc1-2 | i | i | i | i | i | . | . | . | . | .
CC(Oc1ccc(Cl)cc1)C(=O)N(C)CC(=O)Nc1ccc(N2CCOCC2)cc1 (configuration not stated) | i | i | i | i | i | . | . | . | . | .
CNC(=O)c1ccc(Nc2nnc(-c3ccc(O)cc3)c3ccccc23)cc1 | i | i | i | i | i | . | . | . | . | .
CCOC(=O)N1CCN(C(=S)NC(=O)C23CC4CC(CC(C4)C2)C3)CC1 | i | i | i | -5* | i | i | i | i | i | i | TRPC6 act confirm=i
Cc1cccn2c(=O)c3cc(C(=O)NCc4cccnc4)c(=N)n(C(C)C)c3nc12 | i | i | i | -6.2* | i | i | i | i | 38%* | i | TRPC6 act confirm=i
O=C(Cc1ccc([N+](=O)[O-])cc1)Nc1ccc2c(c1)OCO2 | i | i | i | i | i | . | . | . | . | .
COc1ccc(OC)c(-c2nc(C(=O)NCCCN3CCOCC3)cc3c2[nH]c2ccccc23)c1 | i | i | i | -6* | i | i | i | i | 48%* | i | TRPC6 act confirm=i
CCCCCC(=O)Nc1cc(N(C)C)nc2ccccc12 | i | i | i | -5.4* | i | i | i | -10%* | 48%* | i | TRPC6 act confirm=i
